According to ChEMBL document CHEMBL5674876, “Epigenetic Activation of Pro-angiogenic Signaling Pathways in Human Endothelial Progenitors Increases Vasculogenesis” (Stem Cell Reports, 2017):
Active and inactive are the calls of the source. No cut-off for these calls is given here.

How the values were obtained:
HUVEC [1] = test: Effect on pro-angiogenic property in human umbilical cord derived endothelial colony forming cells assessed as increase in ERK1 protein phosphorylation by Western blotting analysis; format: functional, cell-based
HUVEC [2] = test: Resistance to serum induced starvation of cell apoptosis in human umbilical cord derived endothelial colony forming cells grown in EBM2 medium measured in presence of panobinostat by annexin V staining analysis; format: functional, cell-based
Procedure, shortened: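 Drug- or vehicle-pretreated ECFCs were serum-starved overnight (16 hr) in EBM-2 lacking supplements. Cells were then suspended in annexin V binding buffer, stained with annexin V and 7-AAD, and analysed by flow cytometry. Values are percentage of vehicle control ±SEM, n = 3 experiments in duplicate.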

HUVEC [3] = test: Effect on human umbilical cord derived endothelial colony forming cells assessed as reversal of increase in H3K4me3 level in presence of panobinostat measured after 24 hrs of drug removal by qRT-PCR analysis; format: functional, cell-based
HUVEC [4] = test: Downregulation of SEMA3A in human umbilical cord derived endothelial colony forming cells by qRT-PCR analysis; format: functional, cell-based
[5] = test system: Umbilical cord derived endothelial colony forming cell; test: Activation of WNT pro-angiogenic pathway in human umbilical cord derived endothelial colony forming cells by measuring TCF7L1 level in presence of panobinostat by qRT-PCR analysis; format: cell-based; conditions: filed as activator
HUVEC [6] = test: Effect on human umbilical cord derived endothelial colony forming cells assessed as decrease in H3K27me3 level by ChIP-qPCR analysis; format: functional, cell-based
[7] = biological target: DNA (cytosine-5)-methyltransferase 1 (Homo sapiens) (UniProt P26358); test: Inhibition of DNMT1 in human umbilical cord derived endothelial colony forming cells assessed as decrease in protein level by Western blotting analysis; format: cell-based; conditions: Umbilical cord derived endothelial colony forming cell
Chain of DNA (cytosine-5)-methyltransferase 1 (Homo sapiens) (P26358 whole entry, the tested form may be a part): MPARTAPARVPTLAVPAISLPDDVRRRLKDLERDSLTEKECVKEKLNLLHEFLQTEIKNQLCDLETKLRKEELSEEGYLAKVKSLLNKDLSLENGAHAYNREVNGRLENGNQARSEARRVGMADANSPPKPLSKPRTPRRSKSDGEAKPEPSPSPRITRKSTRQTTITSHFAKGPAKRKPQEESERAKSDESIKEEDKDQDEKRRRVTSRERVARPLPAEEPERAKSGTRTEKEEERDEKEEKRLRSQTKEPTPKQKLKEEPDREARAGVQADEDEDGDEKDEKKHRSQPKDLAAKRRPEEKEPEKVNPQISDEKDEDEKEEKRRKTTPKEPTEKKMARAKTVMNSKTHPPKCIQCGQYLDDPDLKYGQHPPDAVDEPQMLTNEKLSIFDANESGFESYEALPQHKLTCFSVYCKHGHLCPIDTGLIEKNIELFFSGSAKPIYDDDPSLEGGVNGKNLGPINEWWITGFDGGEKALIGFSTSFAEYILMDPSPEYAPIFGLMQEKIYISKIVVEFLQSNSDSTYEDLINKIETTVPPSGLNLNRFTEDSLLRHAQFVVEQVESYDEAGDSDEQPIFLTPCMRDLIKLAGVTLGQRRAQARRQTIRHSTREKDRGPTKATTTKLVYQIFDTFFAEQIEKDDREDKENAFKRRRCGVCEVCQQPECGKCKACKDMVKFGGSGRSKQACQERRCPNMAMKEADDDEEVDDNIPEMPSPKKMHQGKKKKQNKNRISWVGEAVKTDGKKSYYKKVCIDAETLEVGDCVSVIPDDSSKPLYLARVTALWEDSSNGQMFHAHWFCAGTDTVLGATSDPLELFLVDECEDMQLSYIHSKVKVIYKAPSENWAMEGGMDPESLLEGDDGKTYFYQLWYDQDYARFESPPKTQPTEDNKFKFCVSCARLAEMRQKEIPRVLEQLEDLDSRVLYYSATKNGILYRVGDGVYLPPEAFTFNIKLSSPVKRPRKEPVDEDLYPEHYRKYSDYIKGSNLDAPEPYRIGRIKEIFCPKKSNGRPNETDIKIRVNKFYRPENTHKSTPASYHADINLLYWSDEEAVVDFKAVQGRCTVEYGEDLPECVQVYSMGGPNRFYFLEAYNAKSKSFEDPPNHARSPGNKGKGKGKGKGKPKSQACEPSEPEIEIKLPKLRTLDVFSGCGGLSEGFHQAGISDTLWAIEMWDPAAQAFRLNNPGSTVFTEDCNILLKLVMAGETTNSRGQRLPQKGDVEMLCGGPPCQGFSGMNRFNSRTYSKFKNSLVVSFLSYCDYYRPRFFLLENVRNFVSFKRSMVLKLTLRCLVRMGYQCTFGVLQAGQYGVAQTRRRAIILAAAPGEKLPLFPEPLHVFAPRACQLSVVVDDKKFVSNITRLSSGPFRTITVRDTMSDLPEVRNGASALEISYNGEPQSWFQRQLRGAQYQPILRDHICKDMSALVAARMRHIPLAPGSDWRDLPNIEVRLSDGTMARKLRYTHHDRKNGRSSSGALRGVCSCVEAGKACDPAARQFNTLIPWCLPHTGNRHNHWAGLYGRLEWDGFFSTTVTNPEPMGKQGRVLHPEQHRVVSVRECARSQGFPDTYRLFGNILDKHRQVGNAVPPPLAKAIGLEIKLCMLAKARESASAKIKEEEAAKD

Mus musculus = organism: Mus musculus; test: Effect on restoration of blood flow in athymic nude CD1 hindlimb ischemia mouse model in presence of panobinostat for 28 days by laser doppler perfusion imaging analysis; format: functional, organism-based; conditions: time 28.0 day
Procedure, shortened: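 Left femoral artery ligated in 8-week-old female athymic nude CD1 mice; 5 × 10^5 ECFCs pretreated with the combination or vehicle, in 50 μL PBS, given as two intramuscular injections into adductor muscle after skin closure. Perfusion measured by laser Doppler pre-op, day 0 and later days; ischemic/non-ischemic ratio, n = 7–8 mice to day 14, 3–4 to day 28.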

HUVEC [8] = test: Effect on pro-angiogenic property in human umbilical cord derived endothelial colony forming cells assessed as formation of capillary network on matrigel; format: functional, cell-based; conditions: dose 0.01-5 µM
Procedure, shortened: (§1)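 Drug- or vehicle-pretreated ECFCs seeded at 5,000 cells/well on phenol-red-free growth-factor-reduced Matrigel in duplicate; after 24 hr stained with 5 μg/mL calcein 5 min at 37°C, imaged at 2.5×. Total tube length expressed as percentage of vehicle control ±SEM, three independent experiments.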

[9] = biological target: Histone-lysine N-methyltransferase EZH2 (Homo sapiens) (UniProt Q15910); test: Inhibition of EZH2 in human umbilical cord derived endothelial colony forming cells assessed as decrease in H3K27me1 level at 0.01 to 5 uM measured after 24 to 72 hrs by Western blotting analysis; format: cell-based; conditions: Umbilical cord derived endothelial colony forming cell, dose 0.01-5 µM, time 24-72 hrs
Chain of Histone-lysine N-methyltransferase EZH2 (Homo sapiens) (Q15910 whole entry, looked up): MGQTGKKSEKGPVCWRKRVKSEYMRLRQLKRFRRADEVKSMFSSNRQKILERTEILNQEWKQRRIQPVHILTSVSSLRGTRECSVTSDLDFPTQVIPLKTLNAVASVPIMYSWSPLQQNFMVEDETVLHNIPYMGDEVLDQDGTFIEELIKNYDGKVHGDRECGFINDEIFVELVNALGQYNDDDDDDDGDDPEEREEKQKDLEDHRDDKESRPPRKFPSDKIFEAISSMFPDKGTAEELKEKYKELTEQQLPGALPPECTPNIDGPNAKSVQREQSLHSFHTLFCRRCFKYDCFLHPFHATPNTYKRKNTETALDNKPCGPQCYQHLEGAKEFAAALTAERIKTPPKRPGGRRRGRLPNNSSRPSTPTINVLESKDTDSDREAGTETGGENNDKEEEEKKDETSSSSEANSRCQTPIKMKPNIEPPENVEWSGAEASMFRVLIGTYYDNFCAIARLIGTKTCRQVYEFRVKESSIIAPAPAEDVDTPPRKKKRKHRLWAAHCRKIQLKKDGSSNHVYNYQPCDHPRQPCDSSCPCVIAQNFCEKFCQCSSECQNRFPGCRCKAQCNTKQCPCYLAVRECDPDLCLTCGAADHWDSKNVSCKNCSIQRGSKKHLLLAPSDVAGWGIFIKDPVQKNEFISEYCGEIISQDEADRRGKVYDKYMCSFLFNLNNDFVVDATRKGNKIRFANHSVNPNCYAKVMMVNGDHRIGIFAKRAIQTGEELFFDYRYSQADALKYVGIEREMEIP
Procedure, shortened: (§2)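 Human cord-blood ECFC clones, at least three independent, passages 3–6, grown in EGM-2 with 10% FBS. Histone methylation marks were assessed by western blot, with total histone H3 and H4 as loading controls.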

[10] = test system: Umbilical cord derived endothelial colony forming cell; test: Activation of WNT pro-angiogenic pathway in human umbilical cord derived endothelial colony forming cells by measuring WNT11 level in presence of panobinostat by qRT-PCR analysis; format: cell-based; conditions: filed as activator
[11] = biological target: Histone-lysine N-methyltransferase EZH2 (Homo sapiens) (UniProt Q15910); test: Inhibition of EZH2 in human umbilical cord derived endothelial colony forming cells assessed as decrease in H3K27me2 level at 0.01 to 5 uM by Western blotting analysis; format: cell-based; conditions: Umbilical cord derived endothelial colony forming cell, dose 0.01-5 µM, time 24-72 hrs, TDE = time-dependent effect; procedure, shortened: as §2
HUVEC [12] = test: Effect on pro-angiogenic property in human umbilical cord derived endothelial colony forming cells assessed as increase in AKT protein phosphorylation by Western blotting analysis; format: functional, cell-based
[13] = biological target: Histone-lysine N-methyltransferase EZH2 (Homo sapiens) (UniProt Q15910); test: Inhibition of EZH2 in human umbilical cord derived endothelial colony forming cells assessed as decrease in H4K20me3 level at 0.01 to 5 uM measured after 24 to 72 hrs by Western blotting analysis; format: cell-based; conditions: Umbilical cord derived endothelial colony forming cell, dose 0.01-5 µM, time 24-72 hrs; procedure, shortened: as §2
HUVEC [14] = test: Effect on pro-angiogenic property in human umbilical cord derived endothelial colony forming cells assessed as increase in intracellular NOTCH protein phosphorylation by Western blotting analysis; format: functional, cell-based
[15] = biological target: Histone deacetylase 1 (Homo sapiens) (UniProt Q13547); test: Inhibition of deacetylase HDAC1 in human umbilical cord derived endothelial colony forming cells assessed as decrease in protein level by Western blotting analysis; format: cell-based; conditions: Umbilical cord derived endothelial colony forming cell
Chain of Histone deacetylase 1 (Homo sapiens) (Q13547 whole entry): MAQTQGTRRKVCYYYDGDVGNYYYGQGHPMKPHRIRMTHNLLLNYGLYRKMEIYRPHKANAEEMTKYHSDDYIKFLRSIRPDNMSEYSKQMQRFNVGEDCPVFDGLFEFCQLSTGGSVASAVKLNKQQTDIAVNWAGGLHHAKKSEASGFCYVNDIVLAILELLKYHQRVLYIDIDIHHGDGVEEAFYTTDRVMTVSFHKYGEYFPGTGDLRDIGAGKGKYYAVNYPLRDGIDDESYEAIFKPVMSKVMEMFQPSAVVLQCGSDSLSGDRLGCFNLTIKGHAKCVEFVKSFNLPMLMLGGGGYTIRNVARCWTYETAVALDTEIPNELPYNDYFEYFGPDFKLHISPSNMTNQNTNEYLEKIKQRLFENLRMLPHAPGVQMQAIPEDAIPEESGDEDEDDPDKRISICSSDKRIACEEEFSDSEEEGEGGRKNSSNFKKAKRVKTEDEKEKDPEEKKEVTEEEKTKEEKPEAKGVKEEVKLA
Procedure, shortened: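 Cord-blood ECFCs were treated with an EZH2 inhibitor at 5 μM for 72 hr, then an HDAC inhibitor at 10 nM for 2 hr, or with vehicle. Levels of the epigenetic enzymes were read by western blot, with tubulin as loading control.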

HUVEC [16] = test: Resistance to induction of cell apoptosis in human umbilical cord derived endothelial colony forming cells in presence of panobinostat by annexin V staining analysis; format: functional, cell-based
Procedure, shortened: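 ECFCs were pretreated with the epigenetic drugs or vehicle and kept in serum-containing EGM-2. Apoptosis was scored by flow cytometry after annexin V and 7-AAD staining. Values are expressed as percentage of vehicle-treated control, mean ±SEM, three independent experiments each in duplicate.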

[17] = test system: Umbilical cord derived endothelial colony forming cell; test: Activation of WNT pro-angiogenic pathway in human umbilical cord derived endothelial colony forming cells by measuring DKK3 level at 5 uM for 72 hrs in presence of panobinostat for 2 hrs by qRT-PCR analysis; format: cell-based; conditions: filed as activator
HUVEC [18] = test: Effect on pro-angiogenic property in human umbilical cord derived endothelial colony forming cells assessed as formation of capillary network on matrigel at 5 uM for 72 hrs in presence of panobinostat; format: functional, cell-based; procedure, shortened: as §1
[19] = test system: Umbilical cord derived endothelial colony forming cell; test: Activation of WNT pro-angiogenic pathway in human umbilical cord derived endothelial colony forming cells by measuring WNT9A level in presence of panobinostat by qRT-PCR analysis; format: cell-based; conditions: filed as activator
HUVEC [20] = test: Effect on pro-angiogenic property in human umbilical cord derived endothelial colony forming cells assessed as increase in KDR level in presence of panobinostat by qRT-PCR analysis; format: functional, cell-based
HUVEC [21] = test: Effect on pro-angiogenic property in human umbilical cord derived endothelial colony forming cells assessed as cell migration treated for 72 hrs measured by crystal violet staining analysis based gap closure assay; format: functional; conditions: dose 0.1-5 µM
HUVEC [22] = test: Effect on pro-angiogenic property in human umbilical cord derived endothelial colony forming cells assessed as increase in CXCL12 level by qRT-PCR analysis; format: functional, cell-based
[23] = test system: Umbilical cord derived endothelial colony forming cell; test: Activation of WNT pro-angiogenic pathway in human umbilical cord derived endothelial colony forming cells by measuring MML1 level in presence of panobinostat by qRT-PCR analysis; format: cell-based; conditions: filed as activator
[24] = test system: Umbilical cord derived endothelial colony forming cell; test: Activation of WNT pro-angiogenic pathway in human umbilical cord derived endothelial colony forming cells by measuring FZD5 level in presence of panobinostat by qRT-PCR analysis; format: cell-based; conditions: filed as activator
HUVEC [25] = test: Effect on pro-angiogenic property in human umbilical cord derived endothelial colony forming cells assessed as increase in HEY2 level in presence of panobinostat by qRT-PCR analysis; format: functional, cell-based
[26] = test system: Umbilical cord derived endothelial colony forming cell; test: Activation of WNT pro-angiogenic pathway in human umbilical cord derived endothelial colony forming cells by measuring EGR1 level in presence of panobinostat by qRT-PCR analysis; format: cell-based; conditions: filed as activator

inhibition [7]: inactive | inhibition [9]: inactive | inhibition [11]: Tde | inhibition [13]: inactive | inhibition [15]: inactive
SMILES: CCCc1cc(C)[nH]c(=O)c1CNC(=O)c1cc(-c2ccnc(N3CCN(C)CC3)c2)cc2c1cnn2C(C)C
Activity (HUVEC [1]): Active | Activity (HUVEC [2]): Active | Activity (HUVEC [3]): Active | Activity (HUVEC [4]): Active | Activity [5]: Active | Activity (HUVEC [6]): Active | Activity (Mus musculus): Active | Activity (HUVEC [8]): Dose-Dependent Effect | Activity [10]: Active | Activity (HUVEC [12]): Active | Activity (HUVEC [14]): Active | Activity (HUVEC [16]): Active | Activity [17]: Active | Activity (HUVEC [18]): Active | Activity [19]: Active | Activity (HUVEC [20]): Active | Activity (HUVEC [21]): Dose-Dependent Effect | Activity (HUVEC [22]): Active | Activity [23]: Active | Activity [24]: Active | Activity (HUVEC [25]): Active | Activity [26]: Active
